≈ marks a conversion by molar mass, not a printed value. Calls of active or inactive are those of the source. No cut-off for these calls is given here.
What was measured:
[1] = system: Candida albicans; test: Antifungal activity against Candida albicans ATCC 10231 after 48 hrs by NCCLS broth microdilution method; type: functional; settings: ATCC 10231, 48 h, read-out: MIC100
Procedure, shortened: (§1)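 Yeast MIC by NCCLS M27-A3 broth microdilution in RPMI-1640 buffered to pH 7.0 with MOPS. Twofold dilutions of 250–0.98 µg/mL, final DMSO ≤1%. Inoculum 1–5 × 10³ CFU/mL. Incubated at 30 °C in a moist dark chamber. Read visually at 48 h. MIC100 is the lowest concentration with no visible growth versus drug-free control.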

[2] = system: Candida tropicalis; test: Antifungal activity against Candida tropicalis by microplate reader analysis; type: functional
[3] = system: Candida tropicalis; test: Antifungal activity against Candida tropicalis assessed as growth inhibition at 3.9 ug/mL by microplate reader analysis; type: functional; settings: read-out: GI
[4] = system: Candida albicans; test: Antifungal activity against Candida albicans ATCC 10231 assessed as growth inhibition at 15.6 ug/mL after 24 hrs by microplate reader analysis; type: functional; settings: ATCC 10231, 24 h, read-out: GI
Procedure, shortened: (§2)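 96-well RPMI-1640 wells with compound at final 250–0.98 µg/mL (DMSO ≤1%). Inoculum 100 µL, 1–5 × 10³ CFU/mL, 200 µL final. Each well includes growth (DMSO, no compound) and sterility controls. % inhibition = 100 − (CTW−SCW)/(GCW−SCW) × 100, run in duplicate.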

[5] = Acute toxicity in bony fish assessed as mortality at 38.4 ug/mL after 96 hrs; settings: actinopterygii; read-out: Activity
Procedure, shortened: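 Guppy (Poecilia reticulata) acute static exposure: 10 fish per concentration in 2 L wide-mouthed jars holding the test solution. Compounds were added from […] to give the final concentrations. Dead fish were counted and removed every 24 h, with general condition noted; percentage mortality was scored at 96 h. Two experiments, each in triplicate.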

[6] = system: Candida albicans; test: Antifungal activity against Candida albicans ATCC 10231 assessed as growth inhibition at 250 ug/mL after 24 hrs by microplate reader analysis; type: functional; settings: ATCC 10231, 24 h, read-out: GI; procedure, shortened: as §2
[7] = system: Cryptococcus neoformans; test: Antifungal activity against Cryptococcus neoformans ATCC 32264 assessed as growth inhibition at 250 ug/mL after 48 hrs by microplate reader analysis; type: functional; settings: ATCC 32264, 48 h, read-out: GI
Procedure, shortened: (§3)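 Microplate growth-inhibition assay in RPMI-1640, compound at final 250–0.98 µg/mL (DMSO ≤1%). Inoculum 1–5 × 10³ CFU/mL. Sterility and DMSO growth controls included. Percent inhibition is computed from blank-corrected OD relative to the growth control, tested in duplicate.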

[8] = system: Candida tropicalis; test: Antifungal activity against Candida tropicalis assessed as growth inhibition at 250 ug/mL by microplate reader analysis; type: functional; settings: read-out: GI
[9] = system: Trichophyton mentagrophytes; test: Antifungal activity against Trichophyton mentagrophytes ATCC 9972 at 0.98 to 250 ug/mL by NCCLS broth microdilution method; type: functional, organism-based
Procedure, shortened: (§4)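 MIC by broth microdilution per NCCLS M27-A3/M38-A2 in RPMI-1640 buffered to pH 7.0 with MOPS. Twofold dilutions from 250–0.98 µg/mL, final DMSO ≤1%. Inoculum 1–5 × 10³ CFU/mL. Incubated in a moist dark chamber, 30 °C for Aspergillus and 28–30 °C for dermatophytes. Read visually when control growth allowed. Endpoint is the lowest concentration giving total inhibition of visible growth (MIC100).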

[10] = system: Cryptococcus neoformans; test: Antifungal activity against Cryptococcus neoformans ATCC 32264 assessed as growth inhibition at 125 ug/mL after 48 hrs by microplate reader analysis; type: functional; settings: ATCC 32264, 48 h, read-out: GI; procedure, shortened: as §3
[11] = system: Cryptococcus neoformans; test: Antifungal activity against Cryptococcus neoformans ATCC 32264 after 48 hrs by NCCLS broth microdilution method; type: functional; settings: ATCC 32264, 48 h, read-out: MIC100; procedure, shortened: as §1
[12] = system: Candida tropicalis; test: Antifungal activity against Candida tropicalis assessed as growth inhibition at 62.5 ug/mL by microplate reader analysis; type: functional; settings: read-out: GI
[13] = system: Candida tropicalis; test: Antifungal activity against Candida tropicalis assessed as growth inhibition at 31.25 ug/mL by microplate reader analysis; type: functional; settings: read-out: GI
[14] = system: Candida albicans; test: Antifungal activity against Candida albicans ATCC 10231 assessed as growth inhibition at 7.8 ug/mL after 24 hrs by microplate reader analysis; type: functional; settings: ATCC 10231, 24 h, read-out: GI; procedure, shortened: as §2
[15] = system: Cryptococcus neoformans; test: Antifungal activity against Cryptococcus neoformans ATCC 32264 after 48 hrs by microplate reader analysis; type: functional; settings: ATCC 32264, 48 h; procedure, shortened: as §3
[16] = system: Cryptococcus neoformans; test: Antifungal activity against Cryptococcus neoformans ATCC 32264 assessed as growth inhibition at 7.8 ug/mL after 48 hrs by microplate reader analysis; type: functional; settings: ATCC 32264, 48 h, read-out: GI; procedure, shortened: as §3
[17] = system: Cryptococcus neoformans; test: Antifungal activity against Cryptococcus neoformans ATCC 32264 assessed as growth inhibition at 62.5 ug/mL after 48 hrs by microplate reader analysis; type: functional; settings: ATCC 32264, 48 h, read-out: GI; procedure, shortened: as §3
[18] = system: Candida albicans; test: Antifungal activity against Candida albicans ATCC 10231 assessed as growth inhibition at 125 ug/mL after 24 hrs by microplate reader analysis; type: functional; settings: ATCC 10231, 24 h, read-out: GI; procedure, shortened: as §2
[19] = system: Candida tropicalis; test: Antifungal activity against Candida tropicalis after 48 hrs by NCCLS broth microdilution method; type: functional; settings: read-out: MIC100; procedure, shortened: as §1
[20] = system: Candida albicans; test: Antifungal activity against Candida albicans ATCC 10231 assessed as growth inhibition at 31.25 ug/mL after 24 hrs by microplate reader analysis; type: functional; settings: ATCC 10231, 24 h, read-out: GI; procedure, shortened: as §2
[21] = system: Candida albicans; test: Fungicidal activity against Candida albicans ATCC 10231 at 0.98 to 250 ug/mL after 48 hrs by agar plate dilution method; type: functional, organism-based
Procedure, shortened: (§5)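 MFC: after the microdilution MIC, material from each clear well was plated onto RPMI-1640 agar buffered with MOPS. Plates incubated at 30 °C and read after 48 h. MFC is the lowest concentration giving total inhibition of visible growth.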

[22] = system: Cryptococcus neoformans; test: Antifungal activity against Cryptococcus neoformans ATCC 32264 assessed as growth inhibition at 3.9 ug/mL after 48 hrs by microplate reader analysis; type: functional; settings: ATCC 32264, 48 h, read-out: GI; procedure, shortened: as §3
[23] = system: Aspergillus fumigatus; test: Antifungal activity against Aspergillus fumigatus ATCC 26934 at 0.98 to 250 ug/mL by NCCLS broth microdilution method; type: functional, organism-based; procedure, shortened: as §4
[24] = system: Trichophyton rubrum; test: Antifungal activity against Trichophyton rubrum CCC 110 at 0.98 to 250 ug/mL by NCCLS broth microdilution method; type: functional, organism-based; procedure, shortened: as §4
[25] = system: Cryptococcus neoformans; test: Fungicidal activity against Cryptococcus neoformans ATCC 32264 after 48 hrs by agar plate dilution method; type: functional; settings: ATCC 32264, 48 h; procedure, shortened: as §5
[26] = system: Aspergillus niger; test: Antifungal activity against Aspergillus niger ATCC 9029 at 0.98 to 250 ug/mL by NCCLS broth microdilution method; type: functional, organism-based; procedure, shortened: as §4
[27] = system: Candida albicans; test: Antifungal activity against Candida albicans ATCC 10231 assessed as growth inhibition at 62.5 ug/mL after 24 hrs by microplate reader analysis; type: functional; settings: ATCC 10231, 24 h, read-out: GI; procedure, shortened: as §2
[28] = system: Nannizzia gypsea; test: Antifungal activity against Microsporum gypseum CCC 115 at 0.98 to 250 ug/mL by NCCLS broth microdilution method; type: functional, organism-based; procedure, shortened: as §4
[29] = system: Candida tropicalis; test: Antifungal activity against Candida tropicalis assessed as growth inhibition at 125 ug/mL by microplate reader analysis; type: functional; settings: read-out: GI
[30] = system: Candida tropicalis; test: Fungicidal activity against Candida tropicalis at 0.98 to 250 ug/mL after 48 hrs by agar plate dilution method; type: functional, organism-based; procedure, shortened: as §5
[31] = system: Cryptococcus neoformans; test: Antifungal activity against Cryptococcus neoformans ATCC 32264 assessed as growth inhibition at 15.6 ug/mL after 48 hrs by microplate reader analysis; type: functional; settings: ATCC 32264, 48 h, read-out: GI; procedure, shortened: as §3
[32] = system: Candida albicans; test: Antifungal activity against Candida albicans ATCC 10231 assessed as growth inhibition at 3.9 ug/mL after 24 hrs by microplate reader analysis; type: functional; settings: ATCC 10231, 24 h, read-out: GI; procedure, shortened: as §2
[33] = system: Aspergillus flavus; test: Antifungal activity against Aspergillus flavus ATCC 9170 at 0.98 to 250 ug/mL by NCCLS broth microdilution method; type: functional, organism-based; procedure, shortened: as §4
[34] = system: Cryptococcus neoformans; test: Antifungal activity against Cryptococcus neoformans ATCC 32264 assessed as growth inhibition at 31.25 ug/mL after 48 hrs by microplate reader analysis; type: functional; settings: ATCC 32264, 48 h, read-out: GI; procedure, shortened: as §3
[35] = system: Candida albicans; test: Antifungal activity against Candida albicans ATCC 10231 after 24 hrs by microplate reader analysis; type: functional; settings: ATCC 10231, 24 h; procedure, shortened: as §2
[36] = system: Candida tropicalis; test: Antifungal activity against Candida tropicalis assessed as growth inhibition at 7.8 ug/mL by microplate reader analysis; type: functional; settings: read-out: GI
[37] = system: Candida tropicalis; test: Antifungal activity against Candida tropicalis assessed as growth inhibition at 15.6 ug/mL by microplate reader analysis; type: functional; settings: read-out: GI

Compound: COc1nc(N)nc(Nc2cccc(Cl)c2)c1N=O
- MIC [1]: 125 µg/mL (≈ 447 µM)
- MIC50 [2]: 3.9 µg/mL (≈ 13.9 µM)
- inhibition of growth at 3.9 µg/mL [3]: 48.8%
- inhibition of growth at 15.6 µg/mL [4]: 86.3%
- mortality at 96 h, 38.4 ug/mL [5]: 0%
- inhibition of growth at 250 µg/mL [6]: 100%
- inhibition of growth at 250 µg/mL [7]: 100%
- inhibition of growth at 250 µg/mL [8]: 100%
- Activity [9]: inactive
- inhibition of growth at 125 µg/mL [10]: 100%
- MIC [11]: 125 µg/mL (≈ 447 µM)
- inhibition of growth at 62.5 µg/mL [12]: 87.9%
- inhibition of growth at 31.25 µg/mL [13]: 85.2%
- inhibition of growth at 7.8 µg/mL [14]: 80.3%
- MIC50 [15]: 3.9 µg/mL (≈ 13.9 µM)
- inhibition of growth at 7.8 µg/mL [16]: 74.9%
- inhibition of growth at 62.5 µg/mL [17]: 83.7%
- inhibition of growth at 125 µg/mL [18]: 100%
- MIC [19]: 125 µg/mL (≈ 447 µM)
- inhibition of growth at 31.25 µg/mL [20]: 91.8%
- Activity [21]: inactive
- inhibition of growth at 3.9 µg/mL [22]: 53.2%
- Activity [23]: inactive
- Activity [24]: inactive
- MFC [25]: 250 µg/mL (≈ 894 µM)
- Activity [26]: inactive
- inhibition of growth at 62.5 µg/mL [27]: 92.7%
- Activity [28]: inactive
- inhibition of growth at 125 µg/mL [29]: 100%
- Activity [30]: inactive
- inhibition of growth at 15.6 µg/mL [31]: 80.6%
- inhibition of growth at 3.9 µg/mL [32]: 53.3%
- Activity [33]: inactive
- inhibition of growth at 31.25 µg/mL [34]: 81.3%
- MIC50 [35]: 3.9 µg/mL (≈ 13.9 µM)
- inhibition of growth at 7.8 µg/mL [36]: 64.5%
- inhibition of growth at 15.6 µg/mL [37]: 75.2%

Reference: ChEMBL document CHEMBL2146464, “Structure-activity relationship study of nitrosopyrimidines acting as antifungal agents” (Bioorg Med Chem, 2012)
